# Beta apoptosis: blocks beta cell apoptosis; hit rate 0.8% among 300,000; protection from apoptosis, % (test concentration not listed); INS-1E cytokine-induced death, ATP luminescence, 48 h; percent of positive-control rescue, neutral wells zero;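 active = Every replicate reaches about 75%, or at least half do and their mean reaches it too, limit read from the data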;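 also: 0% = cytokine-treated negative control wells and 100% = positive control rescue; higher means more ATP so stronger rescue from cytokine killing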
# PREPL inh: inhibitors of human prolyl oligopeptidase-like enzyme PREPL; hit rate 0.68% among 320,000; inhibition, % at 5.96 µM; recombinant PREPL, fluorescence polarization activity-based probe; Q4J6C6; in the data active = inhibition above about 43%;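 also: 0% = enzyme with DMSO and 100% = wells lacking enzyme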
# Target sequence (Q4J6C6 whole entry, looked up): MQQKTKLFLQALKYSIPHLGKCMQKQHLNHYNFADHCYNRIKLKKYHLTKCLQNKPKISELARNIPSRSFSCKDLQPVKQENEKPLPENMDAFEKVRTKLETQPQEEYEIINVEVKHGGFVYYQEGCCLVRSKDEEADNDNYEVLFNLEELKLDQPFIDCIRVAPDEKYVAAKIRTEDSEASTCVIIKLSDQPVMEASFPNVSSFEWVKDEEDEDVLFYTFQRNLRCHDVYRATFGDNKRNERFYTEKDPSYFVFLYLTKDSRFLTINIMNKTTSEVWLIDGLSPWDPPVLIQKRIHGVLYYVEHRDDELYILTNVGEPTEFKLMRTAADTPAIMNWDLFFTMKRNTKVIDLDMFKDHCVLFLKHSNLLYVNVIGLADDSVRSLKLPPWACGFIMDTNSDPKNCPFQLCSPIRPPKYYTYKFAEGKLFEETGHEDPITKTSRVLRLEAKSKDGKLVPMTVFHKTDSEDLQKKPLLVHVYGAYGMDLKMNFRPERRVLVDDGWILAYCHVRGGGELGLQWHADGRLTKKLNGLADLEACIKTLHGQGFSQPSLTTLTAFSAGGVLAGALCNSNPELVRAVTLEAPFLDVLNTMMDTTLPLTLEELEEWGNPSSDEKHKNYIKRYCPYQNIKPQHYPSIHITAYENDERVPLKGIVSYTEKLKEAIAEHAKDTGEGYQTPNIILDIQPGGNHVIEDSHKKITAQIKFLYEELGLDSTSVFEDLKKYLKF
# NR3A LBD binder: modulators (binders) of human NR3A ligand-binding domain | AID 1259313 | hit rate 2.5% among 340,000 | Tm shift relative to glycine control, % at 25 µM | NR3A LBD differential scanning fluorimetry, Tm shift; 0% = protein alone, 100% = glycine-bound protein;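 active = melting temperature shift of at least 10% of the positive control shift, at one fixed dose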
# T cruzi inh: blocks replication of Trypanosoma cruzi. T. cruzi beta-gal in NIH3T3, luminescence, 90 h. inhibition, % (test concentration not listed). hit rate 1.4% among 300,000. AID 1885;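 active = mean inhibition across valid replicates above about 55%, limit read from the data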;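 also: signal also drops with host cell toxicity which is not excluded here; 0% = plate median of DMSO wells and 100% = zero luminescence signal; higher percent means less beta-gal luminescence so fewer parasites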
#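 Incubation – ≥90 h infection period, 3 h prior cell attachment · System – NIH/3T3 fibroblasts plus reporter T. cruzi · Doses – compound pinned at 50 nL/well, DMSO · Read-out basis – percent inhibition of parasite-derived β-gal signal · Signal – luminescent β-galactosidase signal after 60 min lysis · Also added – 5000 T. cruzi trypomastigotes/well · Medium – Low-serum DMEM with 2% FBS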
# CSC inhib: cancer stem cell inhibition; cancer stem cell-like cells viability, luminescence; inhibition, % at 7.5 µM; hit rate 1.1% among 300,000; AID 2717; in the data active = inhibition above about 75%; tested in HMLE shEcad cells
# CHOP inhibitor: blocks CHOP induction under ER stress; CHO-K1 CHOP-promoter luciferase, tunicamycin-induced, 15-18 h; inhibition, % at 10 µM; hit rate 3.8% among 220,000;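 active = compounds that reduced the stress-induced luciferase reporter signal by more than about 70% of percent inhibition, limit read from the data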;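 also: 0% = tunicamycin plus vehicle and 100% = wells without tunicamycin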
# An asterisk follows results filed as active; · = not tested or not shown; + = active, no number. This is a sample that favours compounds with a hit; in the whole collection about 6.7% have one here.
SMILES,Beta apoptosis,PREPL inh,NR3A LBD binder,T cruzi inh,CSC inhib,CHOP inhibitor
COc1ccc(-c2nn(-c3ccccc3)cc2/C=C/C(=O)N(C)CC(=O)Nc2cccc(F)c2)cc1OC,·,·,10.8*,·,·,·
O=C(NCCOc1ccc(F)cc1)C1CCC(=O)N(CCc2ccccn2)C1 (configuration not stated),-2.0,3.0,-2.5,-5.9,-17.6,·
COC(=O)c1ccc(C(=O)Nc2ccc3nc(-c4cccnc4)[nH]c3c2)cc1,·,2.1,3.9,-0.8,-2.5,-28.8
Cc1ccc2cc(C#N)c(N3CCCN(S(=O)(=O)c4ccccc4)CC3)nc2c1C,-3.8,11.4,11.1*,12.4,·,·
CN(CC(=O)Nc1cccc(F)c1)C(=O)/C=C/c1cn(Cc2ccccc2)nc1-c1cccnc1,1.9,-6.8,-0.3,22.2,-21.5,·
CC1S/C(=N/N=C/c2cccc([N+](=O)[O-])c2)NC1=O (configuration not stated),4.2,7.1,0.9,-9.0,88.0*,-16.6
O=C1C(=O)N(Cc2ccccc2)C(=O)N1CCOc1ccccc1,·,·,2.0,·,·,17.1
CCC(C(=O)N1CCOCC1)n1nc(C)n2c(cc3cc(C)ccc32)c1=O (configuration not stated),-3.6,3.0,10.8*,-14.8,-9.6,·
Cc1ccc(S(=O)(=O)NCc2c(-c3ccccc3)c3cc(Cl)ccc3[nH]c2=O)cc1,2.4,-10.1,4.8,-14.5,5.1,103.3*
Cc1cc2nc(C)c(=O)n(C)c2cc1C,1.6,-4.5,-0.7,-6.0,-12.6,14.5
COc1ccc(OC)c(/C=N\NC(=O)c2cc3c(ccc4ccccc43)o2)c1,2.0,6.4,22.5*,3.6,-5.4,·
O=C(CNc1ccccc1)N/N=C/c1cc([N+](=O)[O-])ccc1N1CCCC1,7.5,23.7,1.7,4.8,11.9,73.2*
Cc1cc(C)c2nc(N3CCC(C(=O)NCCCN4CC(C)CC(C)C4)CC3)sc2c1 (configuration not stated),50.8,29.5,1.2,58.9*,14.8,-18.8
Cc1c(C(=O)NCCNc2ncc(C(F)(F)F)cc2Cl)cccc1[N+](=O)[O-],1.0,14.8,-7.1,7.9,13.1,·
CCOC(=O)C1=C(C)N2C(=C(C#N)[C@@H]1c1ccc(C(=O)OC)cc1)SC[C@@]2(O)C(C)(C)C,24.6,1.9,-7.8,32.4,82.0*,38.2
COCCNC(=O)C(=O)N/N=C/c1ccccc1C(F)(F)F,-1.9,7.3,0.1,-5.8,2.7,18.6
O=C(Oc1ccc(-c2csnn2)cc1)c1cccs1,-6.2,4.7,29.1*,-6.3,-14.8,2.1
CCCOC(=O)C1=C(C)NC(=O)NC1c1cc2c(cc1Br)OCO2 (configuration not stated),-3.6,-10.9,-3.2,-2.9,-9.9,·
COc1cc(OC)c(NS(=O)(=O)c2cc(Br)cnc2N)cc1Cl,-4.3,-0.6,-0.1,-2.3,-11.8,·
COc1ccc(N2CCN(C(=O)Cc3ccc(Cl)cc3)CC2)cc1,·,8.3,1.4,4.0,-4.8,·
CC(=S)/C=C1\Sc2ccccc2N1C,13.4,23.9,2.1,69.1*,2.3,18.2
CC1(C)[C@@H](O)CC[C@]2(C)[C@H]3C(=O)C=C4[C@@H]5C[C@@](C)(C(=O)O)CC[C@]5(C)CC[C@@]4(C)[C@]3(C)CC[C@@H]12,-5.3,15.4,0.3,-6.3,-5.1,59.4
COc1ccc(-c2cc(C(=O)O)c3c(C)nn(-c4ccccn4)c3n2)cc1,-9.2,-1.1,2.3,-23.3,-15.7,8.9
Cc1ccc2nc(/C(C#N)=C\c3ccc(N4CCCCC4)c([N+](=O)[O-])c3)[nH]c2c1,11.8,27.3,-0.7,72.4*,69.1,79.0*
Cc1ccc2[nH]c(O)c(N=Nc3ccccc3[N+](=O)[O-])c2c1,·,·,1.3,·,·,·
SMILES,Beta apoptosis,PREPL inh,NR3A LBD binder,T cruzi inh,CSC inhib,CHOP inhibitor
Cc1noc(C)c1COc1ccc(C(=O)OCC(=O)c2ccc3c(c2)OCCO3)cc1,0.1,-0.5,11.3*,-7.3,-4.6,1.2
Cc1ccc(/C=C(\CCC(=O)O)c2nc3ccccc3s2)cc1[N+](=O)[O-],2.2,14.9,2.1,0.3,38.0,34.8
CC1CCN(CCCNC(=O)c2cc3c(Cl)nc4ccccc4c3s2)CC1,-7.2,-23.2,0.7,56.0*,10.1,43.5
c1ccc(-c2cc3c(N4CCCC4)ncnc3s2)cc1,15.5,9.9,-2.4,0.5,14.7,30.4
COC(=O)c1cccc(NC(=O)CC2C(=O)NCCN2C(=O)c2ccc(F)cc2F)c1 (configuration not stated),-6.1,6.4,-1.9,-0.5,-2.4,-12.4
Cc1ccc(NC(=O)Nc2cccnc2)cc1Cl,-1.0,·,30.7*,-3.6,-1.4,·
Cc1ccc2nc(N(CCCN(C)C)C(=O)c3ccc(S(=O)(=O)N4CCc5ccccc5C4)cc3)sc2c1,113.5*,-23.4,-8.4,28.2,6.2,·
CNC(=O)C1CCN(S(=O)(=O)c2c(C)noc2/C=C/c2ccc(C)cc2)CC1,4.0,16.6,79.3*,-5.7,-8.9,·
CSc1nc(C)cc(OCC(=O)N/N=C/c2ccccc2O)n1,65.4,6.0,-1.4,-9.2,89.4*,40.2
CCc1cccc(NC(=O)c2cccc(S(=O)(=O)N3CCN(C)CC3)c2)c1,·,6.2,-0.9,-12.5,-31.3,·
Cc1cc(SCC(=O)N/N=C/c2ccc(O)cc2O)nc2ccccc12,36.8,-5.8,25.5*,69.0*,133.0*,·
Cc1cnn(CCC(=O)NNC(=S)Nc2cccc(Cl)c2)c1,10.1,17.0,-0.8,-11.7,-0.9,-27.6
COCCN(C(=O)COC(=O)CCCOc1ccccc1)c1c(N)n(Cc2ccccc2)c(=O)[nH]c1=O,-1.0,-6.2,1.1,-4.0,-9.6,·
O=C1C(Oc2ccccc2)C(c2ccc3c(c2)OCO3)N1CCc1ccc(F)cc1 (configuration not stated),-0.7,-6.9,13.0*,34.3,0.7,1.6
CC(=O)Nc1ccc(Nc2ccc3c4c(cc(=O)n3C)-c3ccccc3C(=O)c24)cc1,18.4,14.3,1.2,55.8*,5.5,-35.0
c1ccc2c(c1)OCc1cn[nH]c1-2,-1.0,10.8,0.0,-0.9,-2.9,1.9
Oc1ccc2ccccc2c1CNc1cnc2ccccc2c1,-2.1,9.4,-6.8,-18.2,-11.1,87.0*
O=C(COC(=O)/C=C/c1ccccc1[N+](=O)[O-])NNC(=O)c1ccc(F)cc1,·,·,0.2,·,·,·
Cc1ccc(-c2[nH]c3cc(C(N)=O)ccc3c(=O)c2O)cc1,-3.9,21.1,0.1,-15.0,·,8.2
O=C(N/N=C/C=C/c1ccccc1)c1ccncc1,-7.0,-4.6,25.2*,-17.2,-10.5,13.5
COc1ccc(-c2cc3c(=O)n(CC(=O)Nc4ccc(Cl)cc4)ncn3n2)cc1,0.1,-0.1,-2.4,47.0,-7.7,·
